# Biological target: Protein-arginine deiminase type-4 (Homo sapiens) (UniProt Q9UM07)
# Test: PAD4 inhibition reversibility after dialysis, late-stage follow-up, mechanism study for PAD4 inhibitor project, biochemical, BAEE substrate, colorimetric citrulline readout (AID 651627)
# Settings: recombinant PAD4, dialysis, at 100 µM, hits give low values
# Procedure, shortened: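 System: recombinant PAD4 enzyme / Compound: one dose, 100 µM / Incubation: compound pre-incubation, 20 h dialysis, then 15 min substrate reaction at 37 °C / Detection: colorimetric citrulline detection, absorbance at 540 nm / Control set: DMSO-treated enzyme without compound as reference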
# Chain of Protein-arginine deiminase type-4 (Homo sapiens) (Q9UM07 whole entry, looked up): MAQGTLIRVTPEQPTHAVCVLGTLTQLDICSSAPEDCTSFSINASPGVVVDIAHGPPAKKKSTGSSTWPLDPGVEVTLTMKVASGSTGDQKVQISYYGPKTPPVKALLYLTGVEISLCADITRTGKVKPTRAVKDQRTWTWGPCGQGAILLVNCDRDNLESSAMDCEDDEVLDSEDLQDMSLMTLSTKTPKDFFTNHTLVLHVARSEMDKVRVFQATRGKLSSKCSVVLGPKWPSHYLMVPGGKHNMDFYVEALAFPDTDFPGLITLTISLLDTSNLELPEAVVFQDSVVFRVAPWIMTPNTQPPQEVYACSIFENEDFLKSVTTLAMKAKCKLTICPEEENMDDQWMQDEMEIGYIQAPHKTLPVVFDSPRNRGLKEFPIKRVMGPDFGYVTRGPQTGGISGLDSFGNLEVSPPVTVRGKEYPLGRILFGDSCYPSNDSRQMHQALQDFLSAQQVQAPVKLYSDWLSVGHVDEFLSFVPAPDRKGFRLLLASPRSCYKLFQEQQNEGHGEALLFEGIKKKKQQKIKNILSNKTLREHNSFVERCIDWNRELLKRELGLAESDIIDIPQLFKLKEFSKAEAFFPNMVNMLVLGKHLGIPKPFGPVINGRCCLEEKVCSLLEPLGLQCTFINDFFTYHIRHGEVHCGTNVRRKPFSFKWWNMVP
row,SMILES,residual activity after dialysis
1,NC1=CC(=O)c2cccnc2C1=O,2%
2,COC(=O)c1cccc(-c2ccc3c(n2)C(=O)C(N)=CC3=O)n1,13%
3,NC1=CC(=O)c2ccc(-c3ccccn3)nc2C1=O,12%

# Continued, values first:
row,residual activity after dialysis,SMILES
1,0%,COC1=C(Br)C(=O)c2ncccc2C1=O
2,0%,NC1=CC(=O)c2ccc(-c3cccc(C(=O)O)n3)nc2C1=O

# — PubChem BioAssay AID651627 (The Scripps Research Institute Molecular Screening Center, 2012)
